Results reported in paper PMC4804196 (Journal of biomolecular screening, 2012).

Columns and labels:
human RXFP1 [1] = biological target: T1, human RXFP1 (Homo sapiens, UniProt Q9HBX9); assay: ELISA cAMP assay; type: cell-based; settings: 96-well; for efficacy: normalized to 57.5 μM forskolin as 100%
T1 sequence (Q9HBX9 1-757): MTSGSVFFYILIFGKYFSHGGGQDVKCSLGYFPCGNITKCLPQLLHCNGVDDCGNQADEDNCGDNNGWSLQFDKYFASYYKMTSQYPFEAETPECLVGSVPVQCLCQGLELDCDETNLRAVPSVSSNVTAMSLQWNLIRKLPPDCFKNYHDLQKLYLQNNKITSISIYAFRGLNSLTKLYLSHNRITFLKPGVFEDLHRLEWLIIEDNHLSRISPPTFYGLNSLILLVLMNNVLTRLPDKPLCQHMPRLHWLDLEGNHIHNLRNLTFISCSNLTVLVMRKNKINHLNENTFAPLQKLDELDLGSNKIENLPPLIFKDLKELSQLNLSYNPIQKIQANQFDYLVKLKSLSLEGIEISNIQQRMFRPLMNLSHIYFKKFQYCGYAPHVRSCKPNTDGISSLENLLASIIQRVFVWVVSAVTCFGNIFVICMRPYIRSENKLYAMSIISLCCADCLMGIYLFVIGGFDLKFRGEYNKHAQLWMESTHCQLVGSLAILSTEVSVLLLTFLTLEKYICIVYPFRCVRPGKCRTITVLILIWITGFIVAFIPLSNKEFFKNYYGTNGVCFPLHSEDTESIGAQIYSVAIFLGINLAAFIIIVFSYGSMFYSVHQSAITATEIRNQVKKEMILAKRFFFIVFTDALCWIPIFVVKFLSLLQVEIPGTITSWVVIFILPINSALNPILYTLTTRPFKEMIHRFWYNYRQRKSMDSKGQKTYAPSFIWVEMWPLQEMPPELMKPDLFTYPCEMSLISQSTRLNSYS
In short: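 HEK293T cells stably expressing human RXFP1 were grown in DMEM with 10% FBS, penicillin/streptomycin and 500 μg/mL geneticin. They were seeded at 16,000 cells/well and left overnight at 37 °C, 5% CO₂. PDE inhibitor Ro 20-1724 (417 μM addition solution in PBS+) was added, then test compound in DMSO, for 30 min at 37 °C. Cells were lysed and cAMP was quantified by ELISA. EC50 came from nonlinear regression of dose-response curves.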

human RXFP1 [2] = biological target: T1, human RXFP1; assay: HTRF cAMP assay in HEK293-RXFP1 cells; type: cell-based
[3] = biological target: human relaxin family receptor 1 (RXFP1) (human) (UniProt Q9HBX9)
[4] = biological target: human relaxin family receptor 2 (RXFP2) (Homo sapiens, UniProt Q8WXD0); assay: HTRF cAMP selectivity assay in HEK293-RXFP2 cells; type: cell-based; settings: HEK293-RXFP1 vs HEK293-RXFP2
[5] = biological target: T2, vasopressin 1b receptor (V1b) (Homo sapiens, UniProt P47901); assay: HTRF cAMP counter screen in HEK293-V1b cells; type: cell-based
T2 sequence (P47901 1-424): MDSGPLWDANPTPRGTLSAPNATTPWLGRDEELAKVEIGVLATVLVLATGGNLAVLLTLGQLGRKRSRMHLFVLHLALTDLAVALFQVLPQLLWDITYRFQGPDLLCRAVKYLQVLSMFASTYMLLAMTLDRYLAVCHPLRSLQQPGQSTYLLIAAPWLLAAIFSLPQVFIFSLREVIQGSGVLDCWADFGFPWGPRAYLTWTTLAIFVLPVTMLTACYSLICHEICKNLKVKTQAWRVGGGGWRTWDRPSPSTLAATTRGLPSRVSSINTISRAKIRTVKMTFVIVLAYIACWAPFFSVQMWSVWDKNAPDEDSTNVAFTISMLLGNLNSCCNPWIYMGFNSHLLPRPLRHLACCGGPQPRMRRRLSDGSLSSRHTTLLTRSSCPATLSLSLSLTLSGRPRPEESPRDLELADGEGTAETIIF

human relaxin family receptor 2 (RXFP2), sequence (Q8WXD0 whole entry): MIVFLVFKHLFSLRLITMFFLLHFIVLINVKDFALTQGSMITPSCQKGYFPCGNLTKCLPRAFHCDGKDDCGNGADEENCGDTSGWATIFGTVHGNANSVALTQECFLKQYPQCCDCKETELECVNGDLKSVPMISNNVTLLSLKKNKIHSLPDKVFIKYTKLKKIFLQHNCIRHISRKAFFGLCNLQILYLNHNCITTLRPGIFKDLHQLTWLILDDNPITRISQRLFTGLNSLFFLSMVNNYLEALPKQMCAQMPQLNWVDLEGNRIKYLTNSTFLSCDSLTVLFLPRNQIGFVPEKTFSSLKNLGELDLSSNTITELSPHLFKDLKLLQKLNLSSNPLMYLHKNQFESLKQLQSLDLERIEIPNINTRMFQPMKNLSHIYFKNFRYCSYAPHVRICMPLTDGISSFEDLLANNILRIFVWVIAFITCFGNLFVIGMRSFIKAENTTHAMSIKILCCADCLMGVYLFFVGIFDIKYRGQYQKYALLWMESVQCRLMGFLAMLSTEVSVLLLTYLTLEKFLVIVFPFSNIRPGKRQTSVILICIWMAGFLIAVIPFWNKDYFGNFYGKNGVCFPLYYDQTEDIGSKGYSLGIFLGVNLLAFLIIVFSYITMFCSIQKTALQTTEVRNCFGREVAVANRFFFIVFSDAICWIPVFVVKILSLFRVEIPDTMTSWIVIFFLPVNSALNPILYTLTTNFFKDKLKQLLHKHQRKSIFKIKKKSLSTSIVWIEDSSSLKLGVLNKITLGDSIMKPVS
Porcine relaxin (ligand), sequence (P01348 25-182): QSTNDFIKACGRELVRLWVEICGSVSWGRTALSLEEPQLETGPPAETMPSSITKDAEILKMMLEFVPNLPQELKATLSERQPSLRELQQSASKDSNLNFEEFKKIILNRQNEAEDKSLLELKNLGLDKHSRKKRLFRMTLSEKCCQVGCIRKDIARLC

Molecule `O=C(Nc1ccccc1C(=O)Nc1ccccc1C(=O)NCc1ccco1)c1ccco1` [MLS000088899] has an EC50 (human RXFP1 [1]) of 2900 nM and an efficacy (human RXFP1 [1]) of 80%.

`O=C(Nc1cccc(C(F)(F)F)c1)c1ccccc1NC(=O)C1CCCCC1` [MLS000579461] showed an EC50 (human RXFP1 [1]) of 6200 nM and an efficacy (human RXFP1 [1]) of 60%.

`C=C[C@@]1(C)CC(=O)[C@]2(O)[C@@]3(C)[C@@H](O)CCC(C)(C)[C@@H]3[C@H](O)[C@H](OC(C)=O)[C@@]2(C)O1` [forskolin, reference compound] showed an EC50 (human RXFP1 [2]; EC50 (cAMP response), HEK293-RXFP1 cells, 384-well format) of 164 nM and an EC50 (human RXFP1 [2]; EC50 (cAMP response), HEK293-RXFP1 cells, 1,536-well format) of 193 nM.

Molecule Porcine relaxin (ligand) has an EC50 of cAMP production (HTRF cAMP assay) in HEK293-RXFP1 cells, 384-well format [3] of 0.203 nM.

relaxin was tested, and the “selectivity towards RXFP1 over RXFP2” value [4] was greater than 30 fold, the “activity in HEK293-V1b counter screen” value [5] was “no activity” and the EC50 (human RXFP1 [2]; read-out: EC50 (cAMP response), HEK293-RXFP1 cells, 384-well format) was 0.203 nM. For the same molecule, the EC50 (human RXFP1 [2]; read-out: EC50 (cAMP response), HEK293-RXFP1 cells, 1,536-well format) was 0.494 nM.
